Source: PubChem BioAssay
Compounds with a hit are over-represented: about 12% of the library has one in this group of screens.
CHOP inhibitor = blocks CHOP induction under ER stress; inhibition, % at 10 µM; hit rate 3.8% among 220,000; AID 2732; CHO-K1 CHOP-promoter luciferase, tunicamycin-induced, 15-18 h;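 active = compounds that reduced the stress-induced luciferase reporter signal by more than about 70% of percent inhibition, limit read from the data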;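 also: 0% = tunicamycin plus vehicle and 100% = wells without tunicamycin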
Dynein cargo inh = dynein cargo transport inhibition | z-score, hits read low | AID 1381 | 3617.4 mouse cells, GR-EGFP nuclear translocation imaging; test concentration mostly 20 µM; stimulated with dexamethasone, 1 µM; stronger effect = lower value | hit rate 0.47% among 220,000;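 active = plate z-score of nuclear minus cytoplasmic receptor signal below a set negative limit, without overly bright fluorescence or cell loss, cut at about -3.5 in these data, passing the limit was not always enough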;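 also: z-score of nuclear minus cytoplasmic ring GR-EGFP intensity difference per well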
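Buffer or medium – tet-free medium with charcoal-stripped serum · Signal – automated 10x imaging of fixed Hoechst-stained cells · Also added – dexamethasone agonist, 1.0 µM final, for 30 min · Incubation – induction 48 h, compound 1 h, agonist 30 min · Read-out – GR-EGFP nuclear translocation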
MT stabilize HCS = microtubule stabilizers in HeLa cells. HeLa tubulin immunostaining HCS, 24 h; share of cells brighter than vehicle mean+2SD. % tubulin-high responders, % at 10 µM. hit rate 0.83% among 200,000;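 active = plate Z-score above 3 for both tubulin-high and condensed-nucleus cell shares, with cell loss under 80%, at 10 µM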;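 also: anti alpha tubulin signal scored within the nucleus-defined area of each cell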
bCat nuc transl = modulators of beta-catenin nuclear translocation; hit rate 0.3% among 190,000; AID 1665; nuclear translocation activity, % at 5 µM; HeLa beta-catenin nuclear translocation, immunofluorescence imaging;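 active = nuclear translocation activity above 50% at 5 µM, with a well cell count of 50 or more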;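 also: per-cell ratio of nuclear to cytoplasmic median beta-catenin stain intensity; plate controls were DMSO negative control for no effect and GSK-3 inhibitor IX positive control for full effect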
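System: Human HeLa cells, endogenous beta-catenin | Compound dosing: 5 µM primary, 0.02–20 µM confirmation | Timing: 24 h compound exposure at 37°C, 5% CO2 | Measured by: Fluorescence imaging of beta-catenin antibody stain plus DAPI | Read-out basis: % activation of per-cell nuclear versus cytoplasmic median beta-catenin signal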
Autophagy HCS = modulators of autophagy; MEF GFP-LC3 puncta imaging; test concentration mostly 10 µM; calls only at 10 µM (by protocol); hit rate 0.98% among 190,000; AID 463193;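 active = percentage of spot-positive cells more than 3 SD above its plate mean, without a fluorescence outlier flag or 80% toxicity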;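 also: spot-positive cell cutoff set from DMSO-treated cells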
Lmaj promast = Leishmania major promastigote growth inhibition; AID 1063; inhibition, % at 10 µM; hit rate 9% among 200,000; Leishmania major promastigotes, resazurin fluorescence viability; in the data active = inhibition above about 50%;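 also: promastigotes grown with compound for 44 hours at 28 °C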
CHOP inh conf = confirmation of CHOP induction inhibitors; shares compounds with CHOP inhibitor; CHO-CHOP promoter luciferase reporter, tunicamycin-induced, luminescence; inhibition, % at 10 µM; hit rate 45% among 2,100;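 active = mean of three repeat readings of reporter signal inhibition above a set limit, cut at about 70% in these data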;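 also: 0% = tunicamycin plus vehicle and 100% = wells lacking tunicamycin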
An asterisk follows results filed as active.

How did O=C(CSc1ccc(Cl)cc1)N1N=CCC1c1ccccc1 (stereo unspecified) do in these assays?
CHOP inhibitor: 19.1; Dynein cargo inh: -0.431; bCat nuc transl: 1.0

How did Cc1cccc(OCC(=O)N/N=C\C=C\c2ccc3c(c2)OCO3)c1C do in these assays?
CHOP inhibitor: 97.8*; Dynein cargo inh: 0.644; MT stabilize HCS: 2.6; bCat nuc transl: -0.6; Autophagy HCS: inactive; Lmaj promast: -1.7; CHOP inh conf: 95.0*

How did O=S(=O)(NCC(Nc1ccccc1)c1ccccc1)c1ccc(Cl)cc1 (stereo unspecified) do in these assays?
CHOP inhibitor: 101.6*; Dynein cargo inh: 0.189; MT stabilize HCS: 1.1; bCat nuc transl: 0.5; Autophagy HCS: inactive; Lmaj promast: 0.8; CHOP inh conf: 32.8

What do the screens show for `COC(=O)C(Cc1cnc(Cl)s1)(C(=O)OC)c1ccc(C(F)(F)F)cc1[N+](=O)[O-]`?
CHOP inhibitor: 97.8*; Dynein cargo inh: -0.532; MT stabilize HCS: 1.8; bCat nuc transl: -2.5; Autophagy HCS: inactive; Lmaj promast: 6.2; CHOP inh conf: 24.4

How did CCOC(=O)c1c(C)sc(Sc2ccc(Cl)cc2[N+](=O)[O-])c1OC do in these assays?
CHOP inhibitor: -3.0; Dynein cargo inh: -0.483; MT stabilize HCS: 0.9; bCat nuc transl: -1.1; Autophagy HCS: inactive; Lmaj promast: 27.6

How did O=C(NC(=S)NN1CCCCC1c1cccnc1)c1ccc(Cl)cc1Cl (stereo unspecified) do in these assays?
CHOP inhibitor: -7.2; Dynein cargo inh: 0.579; bCat nuc transl: -1.7

Results for CCC(CC)c1nnc(NC(=O)c2c(C)nn(Cc3ccccc3Cl)c2C)s1 ?
CHOP inhibitor: 105.0*; Dynein cargo inh: 0.23; MT stabilize HCS: 4.8; bCat nuc transl: 0.8; Autophagy HCS: inactive; Lmaj promast: 13.1; CHOP inh conf: 89.9*

What do the screens show for `CCCc1cc(C(=O)N(C2CCCCC2)C2CCCCC2)no1`?
CHOP inhibitor: 99.5*; Dynein cargo inh: -0.157; MT stabilize HCS: 4.6; bCat nuc transl: 1.0; Lmaj promast: 9.2; CHOP inh conf: 89.0*

What do the screens show for `O=C(Nc1ccc(Br)c(C(F)(F)F)c1)c1ccc(C(F)(F)F)cc1`?
CHOP inhibitor: 101.8*; Dynein cargo inh: 0.167; bCat nuc transl: 0.2; CHOP inh conf: 98.1*

Results for CC(=O)Nc1ccc(C(=O)N2CCCC2)cc1 ?
CHOP inhibitor: 6.6; Dynein cargo inh: -1.04; MT stabilize HCS: 3.7; bCat nuc transl: -1.4; Autophagy HCS: inactive; Lmaj promast: -7.5

How did CCN(CC)C(=O)Cn1nc(C)c2ccccc2c1=O do in these assays?
CHOP inhibitor: -0.1; Dynein cargo inh: -0.433; MT stabilize HCS: 1.9; bCat nuc transl: 0.1; Autophagy HCS: inactive; Lmaj promast: -3.2

How did COc1ccc(C2/C=C\CN(C(=O)c3ccccc3)[C@H](Cc3ccccc3)C(=O)N2Cc2ccc(F)cc2)cc1 (stereo partly specified) do in these assays?
CHOP inhibitor: 9.2; Dynein cargo inh: -0.518; bCat nuc transl: -1.1

What do the screens show for `O=C(CNCC1CCCO1)Nc1ccccc1N1CCOCC1` (stereo unspecified)?
CHOP inhibitor: -4.7; Dynein cargo inh: -0.432; MT stabilize HCS: 2.0; bCat nuc transl: -3.9; Autophagy HCS: inactive; Lmaj promast: -2.5

How did COC(C[C@@H]1O[C@@H]1C(=O)COCc1ccccc1)OC do in these assays?
CHOP inhibitor: 16.3; Dynein cargo inh: 2.46; bCat nuc transl: 0.5

Results for COc1ccc(OCc2n(CC(=O)OC3CC(C)CCC3C(C)C)c3ccccc3[n+]2C)cc1 (stereo unspecified) ?
CHOP inhibitor: 96.9*; Dynein cargo inh: 2.34; bCat nuc transl: 17.7; CHOP inh conf: 94.9*

What do the screens show for `O=C(CSCc1ccc(Cl)cc1)NCCSCc1ccco1`?
CHOP inhibitor: 12.7; Dynein cargo inh: 1.48; MT stabilize HCS: 1.2; bCat nuc transl: -1.6; Autophagy HCS: inactive; Lmaj promast: -5.5

Results for CC1=NOC(=O)/C1=C/c1ccc2c(c1)OCO2 ?
CHOP inhibitor: 100.3*; Dynein cargo inh: -0.493; MT stabilize HCS: 5.2; bCat nuc transl: -2.6; Autophagy HCS: inactive; Lmaj promast: 23.5; CHOP inh conf: -27.2

Results for Cc1ccc(-c2nc(N)sc2-c2ccc(C)cc2)cc1 ?
CHOP inhibitor: 96.9*; Dynein cargo inh: 0.841; MT stabilize HCS: 7.2; bCat nuc transl: 0.2; Autophagy HCS: inactive; Lmaj promast: 43.8; CHOP inh conf: 114.5*

What do the screens show for `O=C(N/N=C/c1c[nH]c2ccccc12)c1cc(-c2ccc(-c3ccccc3)cc2)n[nH]1`?
CHOP inhibitor: 109.0*; Dynein cargo inh: -0.487; MT stabilize HCS: 12.1; bCat nuc transl: 12.9; Autophagy HCS: inactive; Lmaj promast: 0.2; CHOP inh conf: 39.9

What do the screens show for `CCCC(=O)NC(NC(=S)Nc1ccc(N=Nc2ccccc2)cc1)C(Cl)(Cl)Cl` (stereo unspecified)?
CHOP inhibitor: 99.7*; Dynein cargo inh: 0.245; MT stabilize HCS: 1.2; bCat nuc transl: -0.5; Autophagy HCS: inactive; Lmaj promast: 56.6*; CHOP inh conf: 82.9*

Results for CN=C(Nc1cc(Cl)ccc1Cl)SC1CC(=O)N(c2ccc(C(=O)OC)cc2)C1=O (stereo unspecified) ?
CHOP inhibitor: 105.1*; Dynein cargo inh: 0.442; MT stabilize HCS: 2.9; bCat nuc transl: -0.7; Autophagy HCS: inactive; Lmaj promast: 34.1; CHOP inh conf: 5.2

What do the screens show for `CN(/C(=N\S(=O)(=O)c1ccccc1)c1ccccc1)c1ccc(O)cc1`?
CHOP inhibitor: 24.4; Dynein cargo inh: -0.579; MT stabilize HCS: 1.8; bCat nuc transl: -2.4; Autophagy HCS: inactive; Lmaj promast: -5.8

How did O=C(COc1ccc2c(c1)CCC2)NCc1ccc(Cl)cc1 do in these assays?
CHOP inhibitor: 35.4; Dynein cargo inh: 0.933; MT stabilize HCS: 2.3; bCat nuc transl: -4.1; Autophagy HCS: inactive; Lmaj promast: 48.5

Results for Cc1cc(Br)c2c(c1)/C(=C/C(=O)c1cccs1)C(=O)N2 ?
CHOP inhibitor: 99.0*; Dynein cargo inh: -0.603; MT stabilize HCS: 5.2; bCat nuc transl: -2.9; Autophagy HCS: inactive; Lmaj promast: 100.3*; CHOP inh conf: 80.2*

Results for CCn1c2ccccc2c2cc(NC(=O)CSc3nnc(-c4ccc(OC)cc4)n3N)ccc21 ?
CHOP inhibitor: 101.9*; Dynein cargo inh: -0.0785; MT stabilize HCS: 11.3; bCat nuc transl: -1.1; Autophagy HCS: inactive; Lmaj promast: -1.0; CHOP inh conf: 43.0

Results for Cc1sc2ncnc(Sc3nnc4sc5ccccc5n34)c2c1C ?
CHOP inhibitor: -2.4; Dynein cargo inh: 2.19; MT stabilize HCS: 2.9; bCat nuc transl: 0.4; Autophagy HCS: inactive; Lmaj promast: 15.3
